According to ChEMBL document CHEMBL3526002, “Tissue distribution and identification of radioactivity components at elimination phase after oral administration of [¹⁴C]CS-1036, an α-amylase inhibitor, to rats” (Drug Metab Dispos, 2013):

Columns and labels:
Design in all cases: dose 5 mg/kg, dosed compound name [14C]CS-1036, route oral
Settings in all cases: in vivo
Large intestine [1] = assay: Drug uptake in albino F344/DuCrlCrlj rat large intestine assessed as ng equivalent of CS-1036 at 5 mg/kg, po after 8 hrs by liquid scintillation counting; type: ADME, organism-based
[2] = Drug uptake in albino F344/DuCrlCrlj rat mandibular gland at 5 mg/kg, po after 336 hrs by liquid scintillation counting; type: ADME, organism-based
Liver [3] = assay: Drug uptake in albino F344/DuCrlCrlj rat liver at 5 mg/kg, po after 336 hrs by liquid scintillation counting; type: ADME, organism-based
Liver [4] = assay: Drug uptake in albino F344/DuCrlCrlj rat liver at 5 mg/kg, po after 24 hrs by liquid scintillation counting; type: ADME, organism-based
Blood = assay: Drug uptake in albino F344/DuCrlCrlj rat blood assessed as ng equivalent of CS-1036 at 5 mg/kg, po after 168 hrs by liquid scintillation counting; type: ADME, organism-based
Method in brief: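 Male F344/DuCrlCrlj rats (159–167 g; n = 3 per time point) received a single oral dose of [14C]CS-1036 at 5 mg/kg. Blood was taken from the abdominal aorta at 1, 4, 8, 24, 72, 168 and 336 h. Radioactivity was counted by LSC with external-standard efficiency correction. Results were converted to ng equivalent of CS-1036/ml using specific activity and sample volume, and reported as mean + S.D.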

Adrenal gland [5] = assay: Drug uptake in albino F344/DuCrlCrlj rat adrenal gland assessed as ng equivalent of CS-1036 at 5 mg/kg, po after 4 hrs by liquid scintillation counting; type: ADME, organism-based
Pancreas = assay: Drug uptake in albino F344/DuCrlCrlj rat pancreas at 5 mg/kg, po after 24 hrs by liquid scintillation counting; type: ADME, organism-based
Stomach [6] = assay: Drug uptake in albino F344/DuCrlCrlj rat stomach assessed as ng equivalent of CS-1036 at 5 mg/kg, po after 336 hrs by liquid scintillation counting; type: ADME, organism-based
Cerebellum [7] = assay: Drug uptake in albino F344/DuCrlCrlj rat cerebellum assessed as ng equivalent of CS-1036 at 5 mg/kg, po after 4 hrs by liquid scintillation counting; type: ADME, organism-based
[8] = Drug uptake in albino F344/DuCrlCrlj rat skeletal muscle at 5 mg/kg, po after 336 hrs by liquid scintillation counting; type: ADME, organism-based, Muscle tissue
[9] = Drug uptake in albino F344/DuCrlCrlj rat urinary bladder assessed as ng equivalent of CS-1036 at 5 mg/kg, po after 168 hrs by liquid scintillation counting; type: ADME, organism-based
[10] = Drug uptake in albino F344/DuCrlCrlj rat skeletal muscle assessed as ng equivalent of CS-1036 at 5 mg/kg, po after 72 hrs by liquid scintillation counting; type: ADME, organism-based, Muscle tissue
Thymus [11] = assay: Drug uptake in albino F344/DuCrlCrlj rat thymus assessed as ng equivalent of CS-1036 at 5 mg/kg, po after 72 hrs by liquid scintillation counting; type: ADME, organism-based
Harderian gland = assay: Drug uptake in albino F344/DuCrlCrlj rat harderian gland assessed as ng equivalent of CS-1036 at 5 mg/kg, po after 168 hrs by liquid scintillation counting; type: ADME, organism-based
[12] = Drug uptake in albino F344/DuCrlCrlj rat brown fat at 5 mg/kg, po after 24 hrs by liquid scintillation counting; type: ADME, organism-based, Brown adipose tissue
Zone of skin = assay: Drug uptake in albino F344/DuCrlCrlj rat skin assessed as ng equivalent of CS-1036 at 5 mg/kg, po after 8 hrs by liquid scintillation counting; type: ADME, organism-based
Small intestine = assay: Drug uptake in albino F344/DuCrlCrlj rat small intestine at 5 mg/kg, po after 168 hrs by liquid scintillation counting; type: ADME, organism-based
[13] = Drug uptake in albino F344/DuCrlCrlj rat trachea assessed as ng equivalent of CS-1036 at 5 mg/kg, po after 24 hrs by liquid scintillation counting; type: ADME, organism-based
Cerebrum = assay: Drug uptake in albino F344/DuCrlCrlj rat cerebrum assessed as ng equivalent of CS-1036 at 5 mg/kg, po after 168 hrs by liquid scintillation counting; type: ADME, organism-based
Method in brief: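 Single oral [14C]CS-1036 at 5 mg/kg was given to male rats (159–167 g; n = 3). Cerebrum was collected after aortic bleeding at 1, 4, 8, 24, 72, 168 or 336 h, weighed, and homogenized in 2 volumes of saline. A 0.5 ml aliquot was solubilized in Soluene-350 and counted by LSC with external-standard correction. Results are in ng equivalent/g tissue from specific activity and sample weight.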

[14] = Drug uptake in albino F344/DuCrlCrlj rat eyeball at 5 mg/kg, po after 168 hrs by liquid scintillation counting; type: ADME, organism-based
Heart = assay: Drug uptake in albino F344/DuCrlCrlj rat heart assessed as ng equivalent of CS-1036 at 5 mg/kg, po after 4 hrs by liquid scintillation counting; type: ADME, organism-based
Aorta [15] = assay: Drug uptake in albino F344/DuCrlCrlj rat aorta assessed as ng equivalent of CS-1036 at 5 mg/kg, po after 1 hr by liquid scintillation counting; type: ADME, organism-based
Spleen [16] = assay: Drug uptake in albino F344/DuCrlCrlj rat spleen at 5 mg/kg, po after 24 hrs by liquid scintillation counting; type: ADME, organism-based
Spleen [17] = assay: Drug uptake in albino F344/DuCrlCrlj rat spleen at 5 mg/kg, po after 168 hrs by liquid scintillation counting; type: ADME, organism-based
Large intestine [18] = assay: Drug uptake in albino F344/DuCrlCrlj rat large intestine at 5 mg/kg, po after 4 hrs by liquid scintillation counting; type: ADME, organism-based
Adrenal gland [19] = assay: Drug uptake in albino F344/DuCrlCrlj rat adrenal gland at 5 mg/kg, po after 168 hrs by liquid scintillation counting; type: ADME, organism-based
Thymus [20] = assay: Drug uptake in albino F344/DuCrlCrlj rat thymus at 5 mg/kg, po after 72 hrs by liquid scintillation counting; type: ADME, organism-based
[21] = Drug uptake in albino F344/DuCrlCrlj rat testis at 5 mg/kg, po after 168 hrs by liquid scintillation counting; type: ADME, organism-based
[22] = Drug uptake in albino F344/DuCrlCrlj rat trachea at 5 mg/kg, po after 4 hrs by liquid scintillation counting; type: ADME, organism-based
[23] = Drug uptake in albino F344/DuCrlCrlj rat skeletal muscle at 5 mg/kg, po after 8 hrs by liquid scintillation counting; type: ADME, organism-based, Muscle tissue
Stomach [24] = assay: Drug uptake in albino F344/DuCrlCrlj rat stomach at 5 mg/kg, po after 72 hrs by liquid scintillation counting; type: ADME, organism-based
[25] = Drug uptake in albino F344/DuCrlCrlj rat eyeball assessed as ng equivalent of CS-1036 at 5 mg/kg, po after 4 hrs by liquid scintillation counting; type: ADME, organism-based
Adrenal gland [26] = assay: Drug uptake in albino F344/DuCrlCrlj rat adrenal gland assessed as ng equivalent of CS-1036 at 5 mg/kg, po after 8 hrs by liquid scintillation counting; type: ADME, organism-based
Aorta [27] = assay: Drug uptake in albino F344/DuCrlCrlj rat aorta at 5 mg/kg, po after 336 hrs by liquid scintillation counting; type: ADME, organism-based
Lung = assay: Drug uptake in albino F344/DuCrlCrlj rat lung at 5 mg/kg, po after 1 hr by liquid scintillation counting; type: ADME, organism-based
Cerebellum [28] = assay: Drug uptake in albino F344/DuCrlCrlj rat cerebellum at 5 mg/kg, po after 336 hrs by liquid scintillation counting; type: ADME, organism-based

C[C@H]1O[C@@H](O[C@H]2[C@H](O)[C@@H](O)[C@@H](O[14C@H]3[14C@H](O)[14CH2]N[14C@@H]3[14CH2]O)O[C@@H]2CO)[C@H](O)[C@@H](O)[C@@H]1O
Radiolabel recovery (Large intestine [1]): 8000 ngequiv/g | Radiolabel recovery [2]: 8.58 ngequiv/g | Radiolabel recovery (Liver [3]): 7.76 ngequiv/g | Radiolabel recovery (Liver [4]): 266 ngequiv/g | Radiolabel recovery (Blood): 3.52 ngequiv/ml | Radiolabel recovery (Adrenal gland [5]): 8.6 ngequiv/g | Radiolabel recovery (Pancreas): 310 ngequiv/g | Radiolabel recovery (Stomach [6]): 5.1 ngequiv/g | Radiolabel recovery (Cerebellum [7]): 0.6 ngequiv/g | Radiolabel recovery [8]: 7.04 ngequiv/g | Radiolabel recovery [9]: 6.6 ngequiv/g | Radiolabel recovery [10]: 9.2 ngequiv/g | Radiolabel recovery (Thymus [11]): 6.6 ngequiv/g | Radiolabel recovery (Harderian gland): 9 ngequiv/g | Radiolabel recovery [12]: 200 ngequiv/g | Radiolabel recovery (Zone of skin): 71.6 ngequiv/g | Radiolabel recovery (Small intestine): 13 ngequiv/g | Radiolabel recovery [13]: 7.1 ngequiv/g | Radiolabel recovery (Cerebrum): 3.11 ngequiv/g | Radiolabel recovery [14]: 4.54 ngequiv/g | Radiolabel recovery (Heart): 7 ngequiv/g | Radiolabel recovery (Aorta [15]): 15.9 ngequiv/g | Radiolabel recovery (Spleen [16]): 82.4 ngequiv/g | Radiolabel recovery (Spleen [17]): 18.3 ngequiv/g | Radiolabel recovery (Large intestine [18]): 5930 ngequiv/g | Radiolabel recovery (Adrenal gland [19]): 78.9 ngequiv/g | Radiolabel recovery (Thymus [20]): 48.3 ngequiv/g | Radiolabel recovery [21]: 9.95 ngequiv/g | Radiolabel recovery [22]: 31.1 ngequiv/g | Radiolabel recovery [23]: 32.2 ngequiv/g | Radiolabel recovery (Stomach [24]): 49 ngequiv/g | Radiolabel recovery [25]: 4.8 ngequiv/g | Radiolabel recovery (Adrenal gland [26]): 66.9 ngequiv/g | Radiolabel recovery (Aorta [27]): 11 ngequiv/g | Radiolabel recovery (Lung): 47.1 ngequiv/g | Radiolabel recovery (Cerebellum [28]): 5.41 ngequiv/g
